Activity calls are given as the source filed them. No cut-off for these calls is given here.
Experiments:
[1] = biological target: DNA topoisomerase 2-alpha (Homo sapiens) (UniProt P11388); test: Inhibition of topoisomerase 2alpha using pBR322 DNA as substrate at 50 uM after 30 mins by gel electrophoresis
In short: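 Purified topo-IIα enzyme (4 U/µL) incubated with pBR322 plasmid DNA and compound at 50, 25 or 10 µM final, in fresh buffer containing ATP, KCl, MgCl2, DTT and Tris pH 8.0. Inhibition of DNA processing assessed on the resulting gel.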

[2] = biological target: T1, Serine/threonine-protein kinase Chk1 (Homo sapiens) (UniProt O14757); test: Increase in Chk1 phosphorylation at Ser345 in human COLO205 cells after 24 hrs; assay type: cell-based; settings: COLO 205
T1 sequence (whole entry): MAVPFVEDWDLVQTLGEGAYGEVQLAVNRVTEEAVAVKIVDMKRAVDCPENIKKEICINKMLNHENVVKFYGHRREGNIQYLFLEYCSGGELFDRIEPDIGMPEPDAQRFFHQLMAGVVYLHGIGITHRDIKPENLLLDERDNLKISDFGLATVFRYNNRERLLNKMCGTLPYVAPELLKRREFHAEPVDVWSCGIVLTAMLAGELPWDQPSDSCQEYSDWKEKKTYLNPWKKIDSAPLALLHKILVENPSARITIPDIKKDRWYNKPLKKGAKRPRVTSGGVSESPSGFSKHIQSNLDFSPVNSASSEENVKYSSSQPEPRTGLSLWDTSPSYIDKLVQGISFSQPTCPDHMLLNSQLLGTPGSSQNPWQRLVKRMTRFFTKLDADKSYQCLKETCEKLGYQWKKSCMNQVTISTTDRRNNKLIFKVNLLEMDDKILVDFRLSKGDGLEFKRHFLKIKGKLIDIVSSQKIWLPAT
In short: (§1)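 Colo-205 cells on coverslips treated 24 h at 4 µM. Fixed in 4% paraformaldehyde, permeabilised with 0.2% Triton X-100, held in methanol overnight at 4 °C, and blocked with 1% BSA. Stained with anti-phospho-ATM (S1981) or anti-phospho-Chk1 (1:100) for 2 h at room temperature, then FITC anti-rabbit secondary for 1 h; DAPI/PI counterstain and confocal imaging.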

A549 = test: Growth inhibition of human A549 cells after 48 hrs by sulforhodamine B assay; assay type: functional; settings: A549, 48 h
In short: (§2)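 Cells grown in DMEM with 10% FBS and 2 mM L-glutamine, plated at densities set by doubling time, and held 24 h before dosing. Exposure was 48 h to 0.1, 1, 10 and 100 µM in triplicate wells. Cells fixed with cold TCA (final 10%) 60 min at 4 °C and stained with 0.4% SRB 20 min. Bound dye eluted in 10 mM Tris base and read at 540 nm (690 nm reference). GI50 is the concentration giving 50% reduction in net protein gain versus control; values are the mean of three determinations.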

COLO 205 [3] = test: Induction of apoptosis in human COLO205 cells assessed as up-regulation of NF-kappaB at 4 uM after 24 hrs by Western blotting analysis; assay type: functional, cell-based
In short: (§3)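 Colo-205 cells treated 24 h at 4 µM and lysed in ice-cold RIPA with protease inhibitors and NaF. Protein measured by Bradford; 50 µg per lane run on 12% SDS-PAGE and transferred to PVDF. Membrane blocked 2 h, primary antibody (topo-IIα/β, p21, p16, pro-caspase-3, NF-kB p65) overnight at 4 °C, HRP secondary 1:2000 for 1 h, chemiluminescence detection; β-actin as loading control. Reduced procaspase-3 taken as caspase-3 activation.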

COLO 205 [4] = test: Induction of apoptosis in human COLO205 cells assessed as increase in caspase 3 activation at 4 uM after 24 hrs by ELISA; assay type: functional, cell-based
COLO 205 [5] = test: Induction of apoptosis in human COLO205 cells assessed as increase in caspase 3 activation at 4 uM after 24 hrs by Western blotting analysis; assay type: functional, cell-based; in short: as §3
[6] = biological target: Serine-protein kinase ATM (Homo sapiens) (UniProt Q13315); test: Induction of ATM activation in human COLO205 cells at 4 uM after 24 hrs by ATM S1981 staining; assay type: cell-based; settings: COLO 205; in short: as §1
MCF7 = test: Growth inhibition of human MCF7 cells after 48 hrs by sulforhodamine B assay; assay type: functional; settings: MCF7, 48 h; in short: as §2
COLO 205 [7] = test: Induction of apoptosis in human COLO205 cells assessed as down regulation of Bcl-2 at 4 uM after 24 hrs by ELISA; assay type: functional, cell-based
In short: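 Colo-205 cells treated 24 h at 4 µM, with etoposide and camptothecin as controls. Lysates added to Bcl2-antibody-coated wells, followed by a biotin-conjugated anti-human Bcl2 monoclonal antibody, in a Bcl2 ELISA.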

[8] = biological target: DNA topoisomerase 2-beta (Homo sapiens) (UniProt Q02880); test: Inhibition of topoisomerase 2beta in human in COLO205 cells assessed as induction of double-strand DNA breaks at 4 uM after 24 hrs by gamma-H2AX staining-based Western blotting analysis; assay type: cell-based; settings: COLO 205
In short: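 Colo-205 cells treated 24 h at 4 µM. Double-strand breaks detected with anti-phospho-Ser139 H2AX antibody, both by immunofluorescence staining and by Western blot, with β-actin as loading control.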

COLO 205 [9] = test: Cell cycle arrest in human COLO205 cells assessed as accumulation at G1 phase at 4 uM after 24 hrs by FACS analysis (reference value: 60.89%); assay type: functional
In short: (§4)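 Colo-205 cells seeded at […] per 60 mm dish and treated 24 h at 4 µM; TSA arm used TSA at 4 µM for 12 h. Cells trypsinised, fixed in ice-cold 70% ethanol 30 min at 4 °C, RNase 1 mg/mL 30 min at 37 °C, then propidium iodide/citrate/Triton stain. DNA content of 20,000 events read by flow cytometry; phase percentages from histograms.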

COLO 205 [10] = test: Cell cycle arrest in human COLO205 cells assessed as accumulation at G1 phase at 4 uM after 24 hrs by FACS analysis in presence of HDAC inhibitor, trichostatin A (reference value: 70.57%); assay type: functional; in short: as §4
COLO 205 [11] = test: Cell cycle arrest in human COLO205 cells assessed as accumulation at G2/M phase at 4 uM after 24 hrs by FACS analysis in presence of HDAC inhibitor, trichostatin A (reference value: 17.41%); assay type: functional; in short: as §4
COLO 205 [12] = test: Cytotoxicity against human COLO205 cells at 4 uM after 24 hrs by MTT assay; assay type: functional, cell-based
In short: (§5)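 Colo-205 cells plated at 10,000 per well, left overnight, then exposed 24 h at 2, 4 or 8 µM. MTT added for 2 h at 37 °C, formazan dissolved in extraction buffer, and optical density read at 570 nm against untreated cells.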

COLO 205 [13] = test: Cell cycle arrest in human COLO205 cells assessed as accumulation at S phase at 4 uM after 24 hrs by FACS analysis (reference value: 8.91%); assay type: functional; in short: as §4
A2780 = test: Growth inhibition of human A2780 cells after 48 hrs by sulforhodamine B assay; assay type: functional; settings: A2780, 48 h; in short: as §2
COLO 205 [14] = test: Cell cycle arrest in human COLO205 cells assessed as accumulation at G2/M phase at 4 uM after 24 hrs by FACS analysis (reference value: 25.92%); assay type: functional; in short: as §4
HOP-62 = test: Growth inhibition of human HOP62 cells after 48 hrs by sulforhodamine B assay; assay type: functional; settings: HOP-62, 48 h; in short: as §2
COLO 205 [15] = test: Cytotoxicity against human COLO205 cells at 8 uM after 24 hrs by MTT assay; assay type: functional, cell-based; in short: as §5

Chain of DNA topoisomerase 2-alpha (Homo sapiens) (P11388 whole entry): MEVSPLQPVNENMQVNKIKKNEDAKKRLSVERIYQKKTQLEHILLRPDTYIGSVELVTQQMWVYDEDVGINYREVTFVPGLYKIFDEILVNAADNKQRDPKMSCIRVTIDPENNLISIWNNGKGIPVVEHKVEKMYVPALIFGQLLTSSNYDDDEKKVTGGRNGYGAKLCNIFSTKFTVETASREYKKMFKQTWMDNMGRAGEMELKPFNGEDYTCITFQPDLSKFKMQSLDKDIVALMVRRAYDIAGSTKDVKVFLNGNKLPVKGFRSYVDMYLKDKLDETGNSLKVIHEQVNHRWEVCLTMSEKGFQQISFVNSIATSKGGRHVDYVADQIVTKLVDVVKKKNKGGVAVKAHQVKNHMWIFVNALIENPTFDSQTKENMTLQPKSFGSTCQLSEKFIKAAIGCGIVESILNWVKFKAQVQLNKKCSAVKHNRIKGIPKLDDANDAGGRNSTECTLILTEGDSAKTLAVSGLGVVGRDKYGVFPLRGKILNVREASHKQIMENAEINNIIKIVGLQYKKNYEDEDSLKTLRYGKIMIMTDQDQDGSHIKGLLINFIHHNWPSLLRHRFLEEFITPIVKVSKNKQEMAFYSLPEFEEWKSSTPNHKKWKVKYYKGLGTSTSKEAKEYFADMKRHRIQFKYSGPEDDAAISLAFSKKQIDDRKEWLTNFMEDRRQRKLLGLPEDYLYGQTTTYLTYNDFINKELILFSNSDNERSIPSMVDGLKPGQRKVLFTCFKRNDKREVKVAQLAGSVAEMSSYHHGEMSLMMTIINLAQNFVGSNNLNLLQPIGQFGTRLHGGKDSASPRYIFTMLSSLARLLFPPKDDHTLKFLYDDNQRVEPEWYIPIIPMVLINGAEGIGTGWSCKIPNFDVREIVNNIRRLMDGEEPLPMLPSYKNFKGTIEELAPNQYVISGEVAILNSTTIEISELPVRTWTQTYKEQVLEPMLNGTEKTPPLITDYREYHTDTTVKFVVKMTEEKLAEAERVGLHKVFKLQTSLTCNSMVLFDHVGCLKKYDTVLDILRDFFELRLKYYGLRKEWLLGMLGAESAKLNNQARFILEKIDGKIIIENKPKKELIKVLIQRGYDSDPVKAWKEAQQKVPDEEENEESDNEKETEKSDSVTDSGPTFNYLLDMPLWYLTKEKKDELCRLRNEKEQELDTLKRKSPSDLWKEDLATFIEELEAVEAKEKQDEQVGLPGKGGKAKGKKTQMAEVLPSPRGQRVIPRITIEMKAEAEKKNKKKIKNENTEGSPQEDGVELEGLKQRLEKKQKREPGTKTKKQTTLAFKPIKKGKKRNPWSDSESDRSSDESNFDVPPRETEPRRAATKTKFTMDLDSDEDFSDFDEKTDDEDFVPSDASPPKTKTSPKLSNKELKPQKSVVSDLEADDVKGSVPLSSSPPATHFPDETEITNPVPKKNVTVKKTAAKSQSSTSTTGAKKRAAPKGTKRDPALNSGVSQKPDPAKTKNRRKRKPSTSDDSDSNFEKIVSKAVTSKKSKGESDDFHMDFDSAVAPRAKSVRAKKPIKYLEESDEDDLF
Chain of DNA topoisomerase 2-beta (Homo sapiens) (Q02880 whole entry): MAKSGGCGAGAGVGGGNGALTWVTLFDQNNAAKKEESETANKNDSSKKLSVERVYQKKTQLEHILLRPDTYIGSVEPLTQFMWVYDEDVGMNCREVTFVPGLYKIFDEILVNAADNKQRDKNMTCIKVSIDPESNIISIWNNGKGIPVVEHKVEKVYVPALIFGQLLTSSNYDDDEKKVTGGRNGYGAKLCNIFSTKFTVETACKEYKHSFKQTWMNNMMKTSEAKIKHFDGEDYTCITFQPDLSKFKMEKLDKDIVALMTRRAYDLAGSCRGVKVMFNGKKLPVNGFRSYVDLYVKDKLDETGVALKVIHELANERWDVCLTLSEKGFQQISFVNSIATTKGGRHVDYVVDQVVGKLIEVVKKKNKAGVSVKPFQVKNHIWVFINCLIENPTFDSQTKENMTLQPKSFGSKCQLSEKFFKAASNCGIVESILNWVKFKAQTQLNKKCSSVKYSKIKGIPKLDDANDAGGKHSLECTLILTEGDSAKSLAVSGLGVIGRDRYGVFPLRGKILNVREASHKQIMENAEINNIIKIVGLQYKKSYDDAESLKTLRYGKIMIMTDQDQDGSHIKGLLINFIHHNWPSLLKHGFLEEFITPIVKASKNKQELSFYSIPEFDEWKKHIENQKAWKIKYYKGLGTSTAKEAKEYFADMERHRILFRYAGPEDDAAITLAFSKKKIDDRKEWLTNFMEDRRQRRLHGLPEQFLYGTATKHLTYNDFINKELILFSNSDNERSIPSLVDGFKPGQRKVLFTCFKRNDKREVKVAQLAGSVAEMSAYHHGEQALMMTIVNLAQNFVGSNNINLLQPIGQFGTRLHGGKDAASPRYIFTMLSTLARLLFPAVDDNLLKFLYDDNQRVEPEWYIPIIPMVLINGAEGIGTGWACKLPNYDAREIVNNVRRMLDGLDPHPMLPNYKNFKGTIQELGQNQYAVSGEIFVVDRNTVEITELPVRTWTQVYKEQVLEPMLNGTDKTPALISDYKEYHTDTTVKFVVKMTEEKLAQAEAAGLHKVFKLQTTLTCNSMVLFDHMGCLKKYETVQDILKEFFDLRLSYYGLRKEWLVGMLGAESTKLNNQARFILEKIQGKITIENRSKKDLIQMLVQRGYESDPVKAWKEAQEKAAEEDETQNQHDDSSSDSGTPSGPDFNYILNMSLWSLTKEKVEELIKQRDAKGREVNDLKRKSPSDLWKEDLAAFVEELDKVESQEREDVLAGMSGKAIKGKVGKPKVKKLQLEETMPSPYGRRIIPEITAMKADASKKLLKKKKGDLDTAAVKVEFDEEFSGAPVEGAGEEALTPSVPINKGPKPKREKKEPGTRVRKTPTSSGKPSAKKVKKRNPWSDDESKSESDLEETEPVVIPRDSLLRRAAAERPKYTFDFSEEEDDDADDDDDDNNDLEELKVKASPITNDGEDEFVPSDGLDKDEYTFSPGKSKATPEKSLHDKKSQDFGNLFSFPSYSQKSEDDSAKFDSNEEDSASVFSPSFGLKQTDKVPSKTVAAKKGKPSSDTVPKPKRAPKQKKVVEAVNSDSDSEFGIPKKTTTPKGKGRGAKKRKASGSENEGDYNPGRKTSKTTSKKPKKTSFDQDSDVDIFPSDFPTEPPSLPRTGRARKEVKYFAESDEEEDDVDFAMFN

| Structure (SMILES) | inhibition [1] | Activity [2] | GI50 (A549) | Activity (COLO 205 [3]) | Activity (COLO 205 [4]) | Activity (COLO 205 [5]) | Activity [6] | GI50 (MCF7) | Activity (COLO 205 [7]) | inhibition [8] | Activity (COLO 205 [9]) | Activity (COLO 205 [10]) | Activity (COLO 205 [11]) | Activity (COLO 205 [12]) | Percentage of cells in S phase (COLO 205 [13]) | GI50 (A2780) | Percentage of cells in G2/M phase (COLO 205 [14]) | GI50 (HOP-62) | Activity (COLO 205 [15]) |
| --- | --- | --- | --- | --- | --- | --- | --- | --- | --- | --- | --- | --- | --- | --- | --- | --- | --- | --- | --- |
| COc1cc([C@@H]2c3cc4c(cc3[C@@H](O[C@@H]3O[C@@H]5CO[C@@H](C)O[C@H]5[C@H](O)[C@H]3O)[C@H]3COC(=O)[C@H]23)OCO4)cc(OC)c1O [ETOPOSIDE] | Active | Active | 3080 nM | Active | Active | Active | Active | 2110 nM | Active | Active | 12.82% | 21.74% | 13.28% | Active | 6.97% | 1310 nM | 74.27% | 800 nM | Active |
| COC(=O)c1sccc1S(=O)(=O)N[C@@H]1c2cc3c(cc2[C@@H](c2cc(OC)c(OC)c(OC)c2)[C@H]2C(=O)OC[C@@H]21)OCO3 | Active | Active | 150 nM | Active | Active | Active | Active | 180 nM | Active | 50% | 27.43% | 18.8% | 15.7% | Active | 8.16% | 50 nM | 40.57% | 40 nM | Active |

Source: ChEMBL document CHEMBL1955829, “Synthesis and biological evaluation of 4β-sulphonamido and 4β-[(4'-sulphonamido)benzamide]podophyllotoxins as DNA topoisomerase-IIα and apoptosis inducing agents” (2012)
